Experimental findings from ChEMBL document CHEMBL1154391, “Novel thienopyrimidine and thiazolopyrimidine kinase inhibitors with activity against Tie-2 in vitro and in vivo” (Bioorg Med Chem Lett, 2009) are described below.

Data set [1] addresses T1, Angiopoietin-1 receptor (Homo sapiens, UniProt Q02763). The data set can be described thus: Inhibition of Tie-2 phosphorylation by cell based assay.
Data set [2] in a line: (§1) Protein binding in rat plasma. It counts as ADME, cell-free. The conditions noted are these: read-out: PPB (converted).
A short description of data set [3]: Aqueous solubility at pH 7.
In data set [4] the test system is Rattus norvegicus. The data set can be described thus: Hypotensive activity in rat assessed as VEGF-induced reduction in blood pressure at 20 mg/kg, iv. It counts as functional, organism-based. Also on record: dose 20 mg/kg. The essentials:
(§2)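 Male Alderley Park rats anaesthetised with α-chloralose iv, maintained with thiopentone ip. Carotid artery cannulated for blood pressure recording by pressure transducer. Jugular vein cannulated for bolus VEGF or Ang-1 in 0.85% NaCl. Ang-1 was baculovirus/insect-cell expressed, 40–60 µg per batch, adjusted to give a 10–20 mmHg fall. Compound or vehicle given iv (25% w/v hydroxypropyl-β-cyclodextrin, Sorensen phosphate pH 5.5).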

For data set [5], the system named is Rattus norvegicus. The data set can be described thus: Hypotensive activity in rat assessed as reversal of angiopoietin-1-induced reduction in blood pressure at 20 mg/kg, iv. Also on record: dose 20 mg/kg. It counts as functional, organism-based. The essentials:
as §2

Data set [6] is described as follows: Bioavailability in rat at 2 mg/kg, iv and 5 mg/kg, po. It counts as ADME, organism-based. The conditions noted are these: in vivo.
Data set [7] is described as follows: Volume of distribution at steady state in rat at 2 mg/kg, iv and 5 mg/kg, po. It counts as ADME, organism-based. The conditions noted are these: in vivo, read-out: Vdss.
Data set [8] in a line: Clearance in rat at 2 mg/kg, iv and 5 mg/kg, po. The format is ADME, organism-based. The conditions noted are these: in vivo.
For data set [9], the target named is Vascular endothelial growth factor receptor 1 (Homo sapiens) (UniProt P17948). The data set can be described thus: Inhibition of Flt-1.
In data set [10] the target is T1, Angiopoietin-1 receptor. The data set can be described thus: Inhibition of Tie-2.
Data set [11] addresses Vascular endothelial growth factor receptor 2 (Homo sapiens) (UniProt P35968). The data set is described as follows: Inhibition of FLt.
A short description of data set [12]: Half life in rat at 5 mg/kg, po. The format is ADME, organism-based. Also on record: dose 5 mg/kg, route oral. The conditions noted are these: in vivo.
A short description of data set [13]: Lipophilicity, log D of the compound. To be noted: octanol/water.
Another data set concerns Plasma. Described as §1. The format is ADME, cell-free.
Data set [14] is described as follows: Cmax in rat at 1 mg/kg, po. It counts as ADME, organism-based. The arrangement: dose 1 mg/kg, route oral. To be noted: in vivo.

Converted amounts (≈) assume the structure as drawn. The source made the active and inactive calls. The rule behind the calls is not given here. Where only a bound is given, the exact number is not on record here.

T1 sequence (Q02763 whole entry): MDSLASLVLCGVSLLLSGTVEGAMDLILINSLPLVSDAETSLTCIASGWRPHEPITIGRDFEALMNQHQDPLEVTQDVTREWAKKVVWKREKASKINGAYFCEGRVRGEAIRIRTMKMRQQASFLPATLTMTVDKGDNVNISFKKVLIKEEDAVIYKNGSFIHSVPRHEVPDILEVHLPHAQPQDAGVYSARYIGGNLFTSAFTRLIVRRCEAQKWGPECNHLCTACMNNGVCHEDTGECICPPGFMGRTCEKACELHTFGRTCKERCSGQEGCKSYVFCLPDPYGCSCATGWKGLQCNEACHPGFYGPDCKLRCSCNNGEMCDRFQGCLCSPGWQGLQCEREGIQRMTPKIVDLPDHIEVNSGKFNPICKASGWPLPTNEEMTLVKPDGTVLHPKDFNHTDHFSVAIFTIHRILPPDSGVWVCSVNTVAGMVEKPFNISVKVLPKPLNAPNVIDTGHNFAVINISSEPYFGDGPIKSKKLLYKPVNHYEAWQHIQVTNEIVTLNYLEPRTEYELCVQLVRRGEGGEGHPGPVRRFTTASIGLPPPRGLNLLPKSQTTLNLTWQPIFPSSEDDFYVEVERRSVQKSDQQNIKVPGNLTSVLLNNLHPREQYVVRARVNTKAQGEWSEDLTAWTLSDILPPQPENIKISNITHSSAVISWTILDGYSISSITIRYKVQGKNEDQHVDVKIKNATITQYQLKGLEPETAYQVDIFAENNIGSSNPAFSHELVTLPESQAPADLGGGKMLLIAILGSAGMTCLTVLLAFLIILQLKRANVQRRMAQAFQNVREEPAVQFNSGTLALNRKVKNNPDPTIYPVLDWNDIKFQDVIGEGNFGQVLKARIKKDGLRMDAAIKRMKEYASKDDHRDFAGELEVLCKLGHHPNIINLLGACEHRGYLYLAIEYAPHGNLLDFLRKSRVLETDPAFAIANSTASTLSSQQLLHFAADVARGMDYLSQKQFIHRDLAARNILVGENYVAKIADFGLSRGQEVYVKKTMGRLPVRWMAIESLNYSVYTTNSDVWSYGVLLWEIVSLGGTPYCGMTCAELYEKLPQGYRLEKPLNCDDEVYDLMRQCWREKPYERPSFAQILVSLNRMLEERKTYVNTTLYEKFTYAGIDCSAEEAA
Sequence of Vascular endothelial growth factor receptor 1 (Homo sapiens) (P17948 whole entry, looked up): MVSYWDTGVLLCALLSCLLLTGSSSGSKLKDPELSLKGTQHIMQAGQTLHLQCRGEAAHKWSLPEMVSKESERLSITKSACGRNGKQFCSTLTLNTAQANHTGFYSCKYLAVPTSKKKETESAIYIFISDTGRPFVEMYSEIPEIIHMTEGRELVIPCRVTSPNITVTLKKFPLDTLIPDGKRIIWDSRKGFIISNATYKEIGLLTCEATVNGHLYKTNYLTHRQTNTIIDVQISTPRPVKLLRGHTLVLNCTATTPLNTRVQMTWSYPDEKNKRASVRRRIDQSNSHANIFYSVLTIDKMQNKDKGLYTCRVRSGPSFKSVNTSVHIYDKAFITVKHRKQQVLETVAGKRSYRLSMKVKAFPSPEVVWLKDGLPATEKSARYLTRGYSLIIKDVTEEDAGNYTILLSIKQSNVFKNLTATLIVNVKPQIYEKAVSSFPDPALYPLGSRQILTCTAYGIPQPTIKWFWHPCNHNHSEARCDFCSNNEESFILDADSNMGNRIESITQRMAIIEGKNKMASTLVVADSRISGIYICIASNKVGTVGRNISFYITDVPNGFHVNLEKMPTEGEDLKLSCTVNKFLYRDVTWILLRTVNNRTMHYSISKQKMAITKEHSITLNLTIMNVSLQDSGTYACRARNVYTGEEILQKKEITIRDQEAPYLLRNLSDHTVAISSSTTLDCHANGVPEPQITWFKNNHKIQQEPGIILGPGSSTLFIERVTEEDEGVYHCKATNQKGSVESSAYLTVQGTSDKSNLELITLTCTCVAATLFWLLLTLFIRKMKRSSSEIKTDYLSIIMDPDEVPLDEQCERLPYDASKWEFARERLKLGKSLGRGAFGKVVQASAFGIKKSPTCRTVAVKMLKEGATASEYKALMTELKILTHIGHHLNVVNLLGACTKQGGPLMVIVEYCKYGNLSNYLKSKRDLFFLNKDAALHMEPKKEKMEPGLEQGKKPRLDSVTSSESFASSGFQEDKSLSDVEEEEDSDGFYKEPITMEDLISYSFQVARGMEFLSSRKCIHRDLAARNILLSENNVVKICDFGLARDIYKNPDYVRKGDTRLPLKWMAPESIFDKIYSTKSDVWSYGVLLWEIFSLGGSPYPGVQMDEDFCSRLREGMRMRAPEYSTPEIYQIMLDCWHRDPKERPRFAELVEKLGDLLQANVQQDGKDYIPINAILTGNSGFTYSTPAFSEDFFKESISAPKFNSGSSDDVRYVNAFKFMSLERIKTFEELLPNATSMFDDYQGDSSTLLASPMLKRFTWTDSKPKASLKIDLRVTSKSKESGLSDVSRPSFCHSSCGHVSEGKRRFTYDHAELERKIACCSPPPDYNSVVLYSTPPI

For orientation: IC50 means the concentration needed to halve the response being measured. Read a high IC50 as weaker potency. Compound `Cc1ccc(Sc2cccc(-c3ncn(C)c3-c3cc4c(N)ncnc4s3)c2)cc1` came in with an IC50 against Angiopoietin-1 receptor [1] of 1.4 µM.

Regarding `Cn1cnc(-c2cccc(NC(=O)Nc3cc(C(F)(F)F)ccc3F)c2)c1-c1cc2c(N)ncnc2s1`, at Angiopoietin-1 receptor [1], the IC50 worked out at 0.07 µM.

In the case of `Cn1cnc(-c2cccc(NC(=O)Nc3ccccc3)c2)c1-c1cc2c(N)ncnc2s1`, at Angiopoietin-1 receptor [1], it took 1.4 µM to reach half-maximal inhibition (IC50).

Consider `Nc1ncnc2sc(-c3c(-c4ccccc4)ncn3CC3CCCCC3)nc12`, for which the fraction unbound in data set [2] is 0.016.

The solubility is the dissolved amount per volume that the medium holds. Higher therefore signals much dissolved substance. In turn, `CCn1cnc(-c2ccccc2)c1-c1nc2c(N)ncnc2s1` returned a solubility in data set [3] of 171 µM (≈ 55.1 µg/mL). On Angiopoietin-1 receptor [1], inhibition was half-maximal at 3 µM (IC50).

For the compound `Nc1ncnc2sc(-c3c(-c4ccccc4)ncn3Cc3ccccc3N3CCOCC3)nc12`, in the data set with Rattus norvegicus [4], the outcome was inactive. Also, the fraction unbound in [2] is 0.058. Besides, the outcome with Rattus norvegicus [5] was Active. On Angiopoietin-1 receptor [1], the IC50 was 0.44 µM.

A word on the bioavailability: it is dose-corrected exposure relative to a reference, in per cent. A higher bioavailability goes with good availability. In general, half-life refers to the time in which the quantity being followed falls by half. A low value points to fast loss. For `Cn1cnc(-c2ccccc2)c1-c1cc2c(N)ncnc2s1`, in [6], the bioavailability is > 100%. In addition, in [7], the Vd is 1.4 L/kg. Further, in data set [2], the fraction unbound was 0.045. Further, the clearance in data set [8] is 39 mL/min/kg. In addition, the IC50 in data set [9] was found to be 10 µM; at Angiopoietin-1 receptor [10], 34 µM; in [11] it was 22 µM; against Angiopoietin-1 receptor [1] it was 1.8 µM. The compound further had a half-life in data set [12] of 1.8 h.

Broadly, the logD is lipophilicity at a set pH, counting ionised and neutral species. As to `Cn1cnc(-c2ccccc2)c1-c1nc2c(N)ncnc2s1`, the logD in data set [13] came out at 2.7. The bioavailability in [6] is > 100%. In [7], the Vd worked out at 1.2 L/kg. Moreover, in data set [2], the fraction unbound was 0.052. Further, the PPB in the data set with Plasma came out at 94.6%. In addition, the clearance in [8] turned out to be 30.1 mL/min/kg. Further, at Angiopoietin-1 receptor [10], the IC50 amounted to 20 µM. The solubility in [3] amounted to 160 µM (≈ 49.3 µg/mL). In addition, the half-life in [12] was 1.6 h.

As usually defined, the Cmax is the peak of the concentration-time curve. On to `Cc1cc(NC(=O)Nc2cccc(-c3ncn(C)c3-c3cc4c(N)ncnc4s3)c2)on1`, for which the Cmax in data set [14] amounted to 9 nM. Besides, the IC50 on Angiopoietin-1 receptor [1] stood at 0.34 µM.

As to `CC(C)Cn1cnc(-c2ccccc2)c1-c1nc2c(N)ncnc2s1`, in data set [2], the fraction unbound is 0.059. Further, the solubility in [3] came to 70 µM (≈ 24.5 µg/mL). This compound displayed an IC50 at Angiopoietin-1 receptor [1] of 0.49 µM.

For the compound `Nc1ncnc2sc(-c3c(-c4ccccc4)ncn3C[C@H]3CCCO3)nc12`, the fraction unbound in [2] was 0.2. Further, on Angiopoietin-1 receptor [1], the IC50 stood at 0.37 µM.
